Results from ChEMBL document CHEMBL4393709, “Structure-guided optimization of 4,6-substituted-1,3,5-triazin-2(1H)-ones as catalytic inhibitors of human DNA topoisomerase IIα” (Eur J Med Chem, 2019).
The source made the active and inactive calls. No cut-off for these calls is given here.

Assays:
MCF7 = assay: Cytotoxicity against human MCF7 cells assessed as reduction in cell viability at 200 uM after 24 hrs by MTS assay; assay type: functional, cell-based
How it was run: (§1)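 Single-concentration screen: exponentially growing HepG2 or MCF-7 cells were exposed to compounds for 24 h, and viability was read by MTS relative to control. DMSO (0.5%) was the solvent control; etoposide was the positive control.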

HepG2 [1] = assay: Cytotoxicity against human HepG2 cells assessed as reduction in cell viability at 200 uM after 24 hrs by MTS assay; assay type: functional, cell-based; how it was run: as §1
[2] = molecular target: T1, DNA topoisomerase 2-alpha (Homo sapiens, UniProt P11388); assay: Poison activity at human topoisomerase-2alpha assessed as linear DNA formation at 125 uM using supercoiled pBR322 DNA as substrate after 60 mins by ethidium bromide staining based agarose gel electrophoresis method (reference value: […]); settings: 1 h
[3] = molecular target: T1, DNA topoisomerase 2-alpha; assay: Poison activity at human topoisomerase-2alpha assessed as linear DNA formation using supercoiled pBR322 DNA as substrate after 60 mins by ethidium bromide staining based agarose gel electrophoresis method; settings: 1 h
[4] = molecular target: T1, DNA topoisomerase 2-alpha; assay: (§2) Poison activity at human topoisomerase-2alpha assessed as linear DNA formation at […] using supercoiled pBR322 DNA as substrate after 60 mins by ethidium bromide staining based agarose gel electrophoresis method (reference value: […]); settings: 1 h
[5] = molecular target: DNA topoisomerase 2-beta (Homo sapiens) (UniProt Q02880); assay: (§3) Inhibition of human topoisomerase-2beta mediated decatenation at […] using kinetoplast DNA as substrate after 30 mins in presence of ATP by ethidium bromide staining-based gel electrophoresis method relative to control; set-up: scale not given: the % may be the effect or the level left
[6] = molecular target: T1, DNA topoisomerase 2-alpha; assay: as §2; settings: 1 h; remark: listed apart in the source
[7] = molecular target: T1, DNA topoisomerase 2-alpha; assay: Inhibition of human topoisomerase-2alpha mediated decatenation at 500 uM using kinetoplast DNA as substrate after 30 mins in presence of ATP by ethidium bromide staining-based gel electrophoresis method relative to control; set-up: scale not given: the % may be the effect or the level left
[8] = molecular target: T1, DNA topoisomerase 2-alpha; assay: Poison activity at human topoisomerase-2alpha assessed as linear DNA formation at 500 uM using supercoiled pBR322 DNA as substrate after 60 mins by ethidium bromide staining based agarose gel electrophoresis method (reference value: […]); settings: 1 h
[9] = molecular target: T1, DNA topoisomerase 2-alpha; assay: Inhibition of human topoisomerase-2alpha mediated decatenation at 125 uM using kinetoplast DNA as substrate after 30 mins in presence of ATP by ethidium bromide staining-based gel electrophoresis method relative to control; set-up: scale not given: the % may be the effect or the level left
[10] = molecular target: DNA topoisomerase 2-beta (Homo sapiens) (UniProt Q02880); assay: Inhibition of human topoisomerase-2beta mediated decatenation at 125 uM using kinetoplast DNA as substrate after 30 mins in presence of ATP by ethidium bromide staining-based gel electrophoresis method relative to control; set-up: scale not given: the % may be the effect or the level left
How it was run: (§4)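 One U of human topo IIα or IIβ with 200 ng kDNA, 30 min at 37 °C in 50 mM Tris-HCl pH 7.5, 125 mM NaCl, 10 mM MgCl2, 5 mM DTT, 0.5 mM EDTA, 0.1 mg/ml BSA, 1 mM ATP. Compounds (3.9–500 µM, 1% DMSO final) were added before the enzyme. Reactions were stopped with chloroform/isoamyl alcohol, run on a 1% TAE gel and stained with EtBr; inhibition came from band densitometry, in duplicate.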

HepG2 [11] = assay: Cytotoxicity against human HepG2 cells assessed as reduction in cell viability after 24 hrs by MTT assay; assay type: functional, cell-based; settings: HepG2, 24 h
[12] = molecular target: T1, DNA topoisomerase 2-alpha; assay: Poison activity at human topoisomerase-2alpha assessed as linear DNA formation at 50 uM using supercoiled pBR322 DNA as substrate after 60 mins by ethidium bromide staining based agarose gel electrophoresis method (reference value: 1.77 %); settings: 1 h
[13] = molecular target: DNA topoisomerase 2-beta (Homo sapiens) (UniProt Q02880); assay: Inhibition of human topoisomerase-2beta mediated decatenation at 500 uM using kinetoplast DNA as substrate after 30 mins in presence of ATP by ethidium bromide staining-based gel electrophoresis method relative to control; set-up: scale not given: the % may be the effect or the level left; how it was run: as §4
[14] = molecular target: DNA topoisomerase 2-beta (Homo sapiens) (UniProt Q02880); assay: as §3; set-up: scale not given: the % may be the effect or the level left; remark: listed apart in the source
[15] = molecular target: T1, DNA topoisomerase 2-alpha; assay: Inhibition of human topoisomerase 2alpha using supercoiled pNO1 plasmid as substrate after 30 mins by HTS assay

Sequence of DNA topoisomerase 2-beta (Homo sapiens) (Q02880 whole entry): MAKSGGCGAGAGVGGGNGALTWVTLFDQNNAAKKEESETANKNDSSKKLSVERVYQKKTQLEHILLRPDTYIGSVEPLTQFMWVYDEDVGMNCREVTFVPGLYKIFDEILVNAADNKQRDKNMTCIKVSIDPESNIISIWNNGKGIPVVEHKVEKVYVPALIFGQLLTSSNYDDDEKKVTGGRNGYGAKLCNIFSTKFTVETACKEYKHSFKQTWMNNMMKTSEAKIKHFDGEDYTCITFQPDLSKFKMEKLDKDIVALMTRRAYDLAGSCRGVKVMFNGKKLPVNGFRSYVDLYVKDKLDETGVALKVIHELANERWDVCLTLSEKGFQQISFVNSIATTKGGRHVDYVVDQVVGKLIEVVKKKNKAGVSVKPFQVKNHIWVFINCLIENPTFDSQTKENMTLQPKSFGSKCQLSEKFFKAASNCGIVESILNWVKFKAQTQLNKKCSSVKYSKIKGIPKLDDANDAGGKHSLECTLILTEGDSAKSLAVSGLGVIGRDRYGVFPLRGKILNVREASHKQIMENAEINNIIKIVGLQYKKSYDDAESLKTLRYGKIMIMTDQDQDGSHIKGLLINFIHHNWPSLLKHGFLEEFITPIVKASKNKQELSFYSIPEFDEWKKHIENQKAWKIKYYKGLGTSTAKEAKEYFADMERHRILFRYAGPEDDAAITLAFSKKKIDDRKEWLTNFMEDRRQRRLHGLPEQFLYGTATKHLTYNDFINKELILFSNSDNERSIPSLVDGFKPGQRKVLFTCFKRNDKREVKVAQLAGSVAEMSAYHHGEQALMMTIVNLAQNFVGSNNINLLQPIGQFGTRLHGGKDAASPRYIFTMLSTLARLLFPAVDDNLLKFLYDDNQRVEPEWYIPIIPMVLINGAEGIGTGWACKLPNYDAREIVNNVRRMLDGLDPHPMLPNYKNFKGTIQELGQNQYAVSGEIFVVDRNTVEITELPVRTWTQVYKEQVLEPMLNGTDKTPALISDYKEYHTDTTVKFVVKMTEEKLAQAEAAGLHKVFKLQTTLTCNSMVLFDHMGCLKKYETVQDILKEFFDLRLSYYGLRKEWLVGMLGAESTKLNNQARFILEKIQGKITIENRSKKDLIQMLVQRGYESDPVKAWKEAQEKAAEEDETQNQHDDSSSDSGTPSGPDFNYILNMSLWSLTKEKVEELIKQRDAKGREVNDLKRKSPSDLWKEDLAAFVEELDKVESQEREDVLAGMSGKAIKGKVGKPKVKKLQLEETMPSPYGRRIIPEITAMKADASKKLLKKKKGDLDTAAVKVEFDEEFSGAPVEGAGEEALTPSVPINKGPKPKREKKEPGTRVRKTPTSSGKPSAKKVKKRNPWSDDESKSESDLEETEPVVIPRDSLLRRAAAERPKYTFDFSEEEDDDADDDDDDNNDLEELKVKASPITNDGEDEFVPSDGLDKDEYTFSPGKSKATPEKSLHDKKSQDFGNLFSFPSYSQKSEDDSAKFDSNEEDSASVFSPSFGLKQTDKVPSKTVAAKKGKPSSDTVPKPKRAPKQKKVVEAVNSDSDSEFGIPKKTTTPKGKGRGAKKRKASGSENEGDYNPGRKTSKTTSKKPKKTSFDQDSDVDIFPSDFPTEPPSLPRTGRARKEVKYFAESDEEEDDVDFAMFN
T1 sequence (P11388 whole entry): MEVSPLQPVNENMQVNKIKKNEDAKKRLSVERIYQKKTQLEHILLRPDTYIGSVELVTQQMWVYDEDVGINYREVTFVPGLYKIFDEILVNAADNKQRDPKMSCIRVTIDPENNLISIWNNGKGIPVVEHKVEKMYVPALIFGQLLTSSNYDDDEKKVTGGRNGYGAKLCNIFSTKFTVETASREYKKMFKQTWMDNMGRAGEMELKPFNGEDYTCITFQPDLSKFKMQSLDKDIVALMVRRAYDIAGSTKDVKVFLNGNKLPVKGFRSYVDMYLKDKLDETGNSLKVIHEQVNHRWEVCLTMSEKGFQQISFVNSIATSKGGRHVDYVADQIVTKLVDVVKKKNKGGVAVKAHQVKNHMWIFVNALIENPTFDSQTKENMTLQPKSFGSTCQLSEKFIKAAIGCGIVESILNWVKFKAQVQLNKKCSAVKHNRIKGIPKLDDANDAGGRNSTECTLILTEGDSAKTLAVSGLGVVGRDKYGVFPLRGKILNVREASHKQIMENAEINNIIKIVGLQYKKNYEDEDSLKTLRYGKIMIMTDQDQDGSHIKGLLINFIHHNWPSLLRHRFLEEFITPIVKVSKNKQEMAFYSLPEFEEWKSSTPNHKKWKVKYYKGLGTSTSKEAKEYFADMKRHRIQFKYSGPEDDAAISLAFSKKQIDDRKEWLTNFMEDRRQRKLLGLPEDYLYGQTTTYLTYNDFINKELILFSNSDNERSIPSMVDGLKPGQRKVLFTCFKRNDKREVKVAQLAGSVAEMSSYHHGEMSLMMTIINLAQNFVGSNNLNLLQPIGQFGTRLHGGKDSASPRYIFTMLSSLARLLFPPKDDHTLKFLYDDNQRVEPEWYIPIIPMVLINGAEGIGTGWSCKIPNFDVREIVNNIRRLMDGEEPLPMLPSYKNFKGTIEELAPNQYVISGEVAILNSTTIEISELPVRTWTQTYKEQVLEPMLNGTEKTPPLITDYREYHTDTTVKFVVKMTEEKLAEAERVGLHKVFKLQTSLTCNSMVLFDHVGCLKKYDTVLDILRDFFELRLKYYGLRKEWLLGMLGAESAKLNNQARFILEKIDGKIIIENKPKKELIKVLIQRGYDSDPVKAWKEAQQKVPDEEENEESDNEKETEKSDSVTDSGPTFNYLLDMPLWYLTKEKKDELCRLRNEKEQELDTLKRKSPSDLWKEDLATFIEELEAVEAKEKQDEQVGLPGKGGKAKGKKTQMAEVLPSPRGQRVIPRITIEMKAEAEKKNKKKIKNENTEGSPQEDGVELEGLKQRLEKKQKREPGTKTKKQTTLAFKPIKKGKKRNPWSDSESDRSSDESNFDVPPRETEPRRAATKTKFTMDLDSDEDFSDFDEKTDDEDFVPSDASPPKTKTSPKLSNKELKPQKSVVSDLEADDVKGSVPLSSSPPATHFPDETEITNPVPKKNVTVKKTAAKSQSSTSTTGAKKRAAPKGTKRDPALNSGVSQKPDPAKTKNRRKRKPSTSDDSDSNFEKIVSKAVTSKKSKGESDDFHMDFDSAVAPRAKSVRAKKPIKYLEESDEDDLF

O=c1nc(SCc2cccc(O)c2)nc(SCc2ccc(Cl)cc2)[nH]1
Activity (MCF7): inactive
Activity (HepG2 [1]): inactive

CC(C)c1ccc(CSc2nc(SCc3ccc(Cl)cc3)[nH]c(=O)n2)cc1
Activity (MCF7): inactive
Activity (HepG2 [1]): inactive

O=c1nc(SCc2c(F)cccc2F)nc(SCc2ccc(Cl)cc2)[nH]1
Activity (MCF7): inactive
Activity (HepG2 [1]): inactive

COc1cc([C@@H]2c3cc4c(cc3[C@@H](O[C@@H]3O[C@@H]5CO[C@@H](C)O[C@H]5[C@H](O)[C@H]3O)[C@H]3COC(=O)[C@H]23)OCO4)cc(OC)c1O [ETOPOSIDE]
Activity [2]: 34.79%
Activity [3]: Dose-dependent effect
Activity [4]: 13.72%
Activity [5]: 93.4%
Activity [6]: 25.79%
Activity [7]: 2.27%
Activity [8]: 39.98%
Activity [9]: 4.09%
Activity [10]: 23.9%
EC50 (HepG2 [11]): 60.5 to 93.4 µM
Activity [12]: 35.56%
Activity [13]: 14.7%
Activity [14]: 100%

O=C(O)c1cccc(CSc2nc(SCc3ccc(Cl)cc3)[nH]c(=O)n2)c1
Activity (MCF7): inactive
Activity (HepG2 [1]): inactive

O=c1nc(SCc2cccc(O)c2)nc(SCc2ccccc2F)[nH]1
Activity (MCF7): inactive
Activity (HepG2 [1]): inactive

O=c1nc(SCc2ccccc2)nc(SCc2cccc(Cl)c2)[nH]1
IC50 [15]: 57.6 µM

NC(=O)c1cccc(CSc2nc(SCc3cccc(Cl)c3)[nH]c(=O)n2)c1
Activity (MCF7): inactive
Activity (HepG2 [1]): inactive

O=c1nc(SCc2ccc(CO)cc2)nc(SCc2ccc(Cl)cc2)[nH]1
Activity (MCF7): inactive
Activity (HepG2 [1]): inactive

CC(C(=O)O)c1ccc(CSc2nc(SCc3ccccc3F)[nH]c(=O)n2)cc1 (centres undefined)
Activity (MCF7): inactive
Activity (HepG2 [1]): inactive

CC(C(=O)O)c1ccc(CSc2nc(SCc3ccc(Cl)cc3)[nH]c(=O)n2)cc1 (centres undefined)
Activity (MCF7): inactive
Activity (HepG2 [1]): inactive

O=c1nc(SCc2c(F)cccc2F)nc(SCc2ccccc2F)[nH]1
Activity (MCF7): inactive
Activity (HepG2 [1]): inactive

O=C(O)c1cccc(CSc2nc(SCc3ccccc3F)[nH]c(=O)n2)c1
Activity (MCF7): inactive
Activity (HepG2 [1]): inactive

O=c1nc(SCc2cc(F)c(F)cc2F)nc(SCc2ccc(Cl)cc2)[nH]1
Activity (MCF7): inactive
Activity (HepG2 [1]): inactive

O=C(O)c1cccc(CSc2nc(SCc3cccc(Cl)c3)[nH]c(=O)n2)c1
Activity (MCF7): inactive
Activity (HepG2 [1]): inactive

NC(=O)c1cccc(CSc2nc(SCc3ccc(Cl)cc3)[nH]c(=O)n2)c1
Activity (MCF7): inactive
Activity (HepG2 [1]): inactive

O=c1nc(SCc2cc(F)cc(C(F)(F)F)c2)nc(SCc2ccc(Cl)cc2)[nH]1
Activity (MCF7): inactive
Activity (HepG2 [1]): inactive

NC(=O)c1cccc(CSc2nc(SCc3ccccc3F)[nH]c(=O)n2)c1
Activity (MCF7): inactive
Activity (HepG2 [1]): inactive

CC(C(=O)O)c1ccc(CSc2nc(SCc3cccc(Cl)c3)[nH]c(=O)n2)cc1 (centres undefined)
Activity (MCF7): inactive
Activity (HepG2 [1]): inactive

O=c1nc(SCc2ccc3nonc3c2)nc(SCc2ccccc2F)[nH]1
Activity (MCF7): inactive
Activity (HepG2 [1]): inactive

O=c1nc(SCc2ccc(CO)cc2)nc(SCc2ccccc2F)[nH]1
Activity (MCF7): inactive
Activity (HepG2 [1]): inactive

O=c1nc(SCc2ccc3nonc3c2)nc(SCc2cccc(Cl)c2)[nH]1
Activity (MCF7): inactive
Activity (HepG2 [1]): inactive

O=c1nc(SCc2cc(F)cc(C(F)(F)F)c2)nc(SCc2cccc(Cl)c2)[nH]1
Activity [5]: 0%
Activity [10]: 0%
Activity [13]: 0%
Activity [14]: 91.8%

O=c1nc(SCc2ccc(CO)cc2)nc(SCc2cccc(Cl)c2)[nH]1
Activity (MCF7): inactive
Activity (HepG2 [1]): inactive

O=c1nc(SCc2cc(F)cc(C(F)(F)F)c2)nc(SCc2ccccc2F)[nH]1
Activity [5]: 12.5%
Activity [10]: 0%
Activity (MCF7): inactive
Activity [13]: 0%
Activity (HepG2 [1]): inactive
Activity [14]: 99.4%

O=c1nc(SCc2cccc(O)c2)nc(SCc2cccc(Cl)c2)[nH]1
Activity (MCF7): inactive
Activity (HepG2 [1]): inactive

O=c1nc(SCc2c(F)cccc2F)nc(SCc2cccc(Cl)c2)[nH]1
Activity (MCF7): inactive
Activity (HepG2 [1]): inactive

O=c1nc(SCc2ccc(C(F)(F)F)cc2)nc(SCc2ccccc2F)[nH]1
Activity [5]: 0%
Activity [10]: 0%
Activity [13]: 0%
Activity [14]: 98.2%
